What all share (assay type): functional
For assay [1], the system named is Candida albicans. Briefly: Antimicrobial activity against Candida albicans by Alamar blue assay. In outline:
(§1)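 1:2 serial dilution in liquid culture; compound dissolved in DMSO or EtOH. Bacteria grown in TSB+ (5 g/L NaCl); C. albicans in Sabouraud or TSB+. Alamar Blue redox indicator read by colour: blue/purple means growth inhibited, bright pink means growth.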

Assay [2] relates to Staphylococcus aureus. Put plainly: Antimicrobial activity against methicillin-resistant Staphylococcus aureus by Alamar blue assay. The essentials: as §1
The subject of a further assay is Enterococcus sp. Put plainly: Antimicrobial activity against Enterococcus sp. by Alamar blue assay. In outline:
as §1

Assay [3] has as its system Candida albicans. Put plainly: Antimicrobial activity against Candida albicans by agar extract inclusion assay. In outline: (§2)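 Compound dissolved in DMSO or EtOH and mixed into Mueller Hinton agar cooled to 50 °C. Agar serially diluted 1:2 with more cooled agar. Pathogens spotted on the surface at about 2.5 × 10⁵ cells/mL inoculum. Plates incubated overnight at 37 °C and scored for growth inhibition to give the MIC.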

The subject of assay [4] is Staphylococcus aureus. Put plainly: Antimicrobial activity against methicillin-resistant Staphylococcus aureus by agar extract inclusion assay. In outline: as §2

In brackets after ≈: the same amount, converted by molar mass. Activity calls are given as the source filed them. The calls are words filed in the database; no cut-off is given here.

For the molecule `CC(C)CCCCCC(=O)N[C@H](Cc1ccc(O)cc1)C(=O)N[C@@H](CO)C(=O)N[C@H](CC(C)C)C(=O)N[C@@H](Cc1c[nH]c2ccccc12)C(=O)N[C@@H](CCCNC(=N)N)C(=O)O` [TAURAMAMIDE], the outcome with Candida albicans [1] and in the assay on Staphylococcus aureus [2] was inactive. Also, the minimum inhibitory concentration (MIC) against Enterococcus sp. was 0.1 µg/mL (≈ 0.116 µM); against Candida albicans [3], 50 µg/mL (≈ 57.9 µM); in the assay on Staphylococcus aureus [4] it was 200 µg/mL (≈ 231 µM).

Regarding `CCOC(=O)[C@H](CCCNC(=N)N)NC(=O)[C@H](Cc1c[nH]c2ccccc12)NC(=O)[C@@H](CC(C)C)NC(=O)[C@H](CO)NC(=O)[C@@H](Cc1ccc(O)cc1)NC(=O)CCCCCC(C)C` [TAURAMAMIDE ETHYL ESTER], the minimal inhibitory concentration (MIC) is 200 µg/mL (≈ 224 µM) in the assay with Candida albicans [1]; 25 µg/mL (≈ 28 µM) with Staphylococcus aureus [2]; 0.1 µg/mL (≈ 0.112 µM) with Enterococcus sp.; 75 µg/mL (≈ 84.1 µM) against Candida albicans [3]; 9.4 µg/mL (≈ 10.5 µM) in the assay on Staphylococcus aureus [4].

For the origin of these results see ChEMBL document CHEMBL1141433, “Tauramamide, a lipopeptide antibiotic produced in culture by Brevibacillus laterosporus isolated from a marine habitat: structure elucidation and synthesis” (2007).
